# KCNK9 block – KCNK9 potassium channel inhibitors, primary screen, HEK293 cells, thallium flux; Potassium channel subfamily K member 9 (Homo sapiens), Q9NPC2; FluxOR thallium flux fluorescence; active compounds read low; B-score at 10 µM; 310,000 compounds, 1.2% hits; AID 488922, 2010;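 active = ratio B-score over 3 SD below the library mean, with starting fluorescence within 5 SD of its mean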;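 note: negative B-score means less thallium flux so channel inhibition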
# KCNQ1 block – inhibitors of human KCNQ1 channel, primary screen, cell-based, thallium flux, high-throughput; CHO-K1 KCNQ1, FluxOR thallium flux fluorescence; active compounds read high; B-score at 10 µM; 310,000 compounds, 1.3% hits;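 active = compounds whose thallium flux B-score, printed positive for inhibition, exceeds three library SD while starting fluorescence stays within three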;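 note: channel opened by potassium depolarization with thallium stimulus after 20 min compound exposure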
# KCNK3 block – human KCNK3 channel inhibitors, primary screen, CHO cells, FluxOR thallium flux, B-score. 340,000 compounds, 0.84% hits. Potassium channel subfamily K member 3 (Homo sapiens), O14649. B-score at 10 µM. AID 602410, 2012. FluxOR fluorescence; active compounds read low;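 active = B-score under library mean minus 4 SD, starting fluorescence ratio at most library mean plus 5 SD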;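 note: more negative B-score means stronger inhibition of thallium flux through KCNK3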
# hERG rescue – hERG rescue from dofetilide block, primary screen, cell-based, CHO-hERG, FluxOR thallium flux, dofetilide IC70; Voltage-gated inwardly rectifying potassium channel KCNH2 (Homo sapiens), Q12809; 310,000 compounds, 0.51% hits; dofetilide IC70 present; activation (rescue from dofetilide block), less the hit threshold, % at 10 µM;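 active = activation above the mean of controls blocked by dofetilide plus 5 SD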;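 note: thallium influx through hERG after potassium depolarization seen as dye fluorescence rise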
# KCNQ1 act – potentiators or activators of KCNQ1 channel, primary screen, cell-based, thallium flux, high-throughput; CHO-K1 KCNQ1, thallium flux FluxOR fluorescence; active compounds read high; B-score at 10 µM; 310,000 compounds, 0.35% hits; AID 2648, 2010; Potassium voltage-gated channel subfamily KQT member 1 (Homo sapiens), P51787;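 active = fluorescence ratio B-score, a plate-corrected score, at least three library SD, with initial intensity B-score within 5 SD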
#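 Assay system: CHO-K1 cells stably expressing KCNQ1; Medium: assay buffer with matched DMSO; Also added: K+/Tl+ depolarizing stimulus; Dosing: single dose; Timing: dye 90 min, compound 20 min, room temperature; Measured by: kinetic FluxOR thallium fluorescence, 10-s 1-Hz baseline, 110-s post-stimulus read; Read-out: peak-minus-minimum fluorescence over initial fluorescence, negative-control normalized, B-scored.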
# Kir21 block – inhibitors of mouse Kir2.1 inward-rectifier potassium channel; Inward rectifier potassium channel 2 (Mus musculus), P35561; HEK293-Kir2.1, FluxOR thallium flux fluorescence; active compounds read low; B-score at 10 µM; AID 1672, 2009; 310,000 compounds, 0.85% hits;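 active = fluorescence ratio B-score at or below minus 3 SD of library scores, with starting-brightness B-score within 2 SD, cut at about -4.2 in these data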;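 note: channel flux triggered by added potassium and thallium sulfate stimulus; B-score of peak minus minimum fluorescence over baseline after thallium stimulus; more negative B-score means stronger Kir2.1 block with less thallium influx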
# Target sequence (P35561 whole entry, looked up): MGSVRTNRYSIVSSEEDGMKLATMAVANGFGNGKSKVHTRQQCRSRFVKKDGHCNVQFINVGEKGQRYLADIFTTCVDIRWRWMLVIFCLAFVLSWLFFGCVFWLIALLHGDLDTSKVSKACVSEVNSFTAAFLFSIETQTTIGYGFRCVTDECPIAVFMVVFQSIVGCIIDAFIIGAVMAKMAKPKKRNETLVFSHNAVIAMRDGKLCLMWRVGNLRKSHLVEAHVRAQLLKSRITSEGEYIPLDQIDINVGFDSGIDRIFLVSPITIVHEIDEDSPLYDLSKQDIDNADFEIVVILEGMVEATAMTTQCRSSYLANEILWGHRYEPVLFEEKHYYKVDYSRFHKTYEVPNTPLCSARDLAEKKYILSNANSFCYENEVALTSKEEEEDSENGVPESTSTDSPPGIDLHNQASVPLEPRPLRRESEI
# KCNK9 block conf – KCNK9 potassium channel inhibitors, confirmation, HEK293 cells, thallium flux, duplicate; shares compounds with KCNK9 block; AID 492992, 2010; 4,900 compounds, 43% hits; FluxOR thallium flux fluorescence; inhibition, % at 10 µM;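 active = thallium signal inhibited by more than 5 SD of the compound-free buffer control wells, on both duplicate plates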;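 note: 0% = assay buffer control wells without compound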
# Kir2-1 spec – mouse Kir2.1 channel inhibition, confirmation, selectivity assay for KCNK9 modulator project, cell-based, HEK293, thallium flux | shares compounds with KCNK9 block | Kir2.1 cells, FluxOR thallium flux fluorescence | inhibition, % at 10 µM | 4,900 compounds, 4% hits | AID 492993, 2010;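 active = thallium signal drop more than 5 SD beyond the mean of the no-compound control wells, seen in both duplicate plates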;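 note: signal is fluorescence rise after thallium addition divided by baseline fluorescence; plate controls were assay buffer only for no effect and full block by chlorpromazine control for full effect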
# KCNK9 uninduced – thallium flux in non-induced HEK293 cells, confirmation, counter-screen for KCNK9 inhibitor project, cell-based, second counter screen, non-induced KCNK9-HEK293; shares compounds with KCNK9 block; FluxOR thallium flux; inhibition, % at 10 µM; 4,900 compounds, 40% hits;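 active = thallium signal drop beyond 5 SD of the untreated control mean, on both duplicate plates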;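 note: plate controls were buffer only IC0 wells for no effect and SID17386958 at its maximal inhibitory level for full effect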
# Active calls of the source: *; i = inactive; / = no result given. Rows were chosen to be rich in hits. Some 3.8% of all compounds tested hit in one or more screens of this group.
SMILES,KCNK9 block,KCNQ1 block,KCNK3 block,hERG rescue,KCNQ1 act,Kir21 block,KCNK9 block conf,Kir2-1 spec,KCNK9 uninduced
Cc1ccc(CSc2nc3ccccc3c(=O)n2CCCC(=O)NCc2ccco2)cc1,i,i,i,-5,i,-0.98,/,/,/
O=c1c2ccccc2[nH]c(=S)n1CCCN1CCC(Cc2ccccc2)CC1,i,i,i,-12,i,-1.2,i,i,i
Cc1nc2ccccc2c(=O)n1/N=C/c1ccco1,i,i,i,-1,i,-0.05,/,/,/
Cc1cc(=O)n2ccsc2n1,i,i,i,-10,i,0.15,/,/,/
CC(/C=C1\SC(=S)N(NS(=O)(=O)c2ccc(C)cc2)C1=O)=C\c1ccccc1,i,i,i,2,39*,1.5,i,i,i
Cc1ccc(Cl)cc1N1CCN(CC(=O)NC2CCCc3ccccc32)CC1 (centres undefined),i,i,i,-5,i,0.01,i,i,i
CCOC(=O)C1CCN(Cc2cc(=O)oc3c(C)c(C)ccc23)CC1,i,i,i,-7,i,-1.1,i,i,i
CC(C)C[C@H](NC(=O)C1CCN(S(=O)(=O)c2ccccc2)CC1)C(=O)NCc1cccnc1,i,i,i,-4,i,-2.7,/,/,/
Cc1cc(C)c(S(=O)(=O)c2ccc(C(C)(C)C)cc2)c(Cl)n1,i,i,i,-1,i,0.87,i,i,i
CN(C)/C=C1/Sc2ccccc2C1=O,i,i,i,-3,i,-0.18,/,/,/
O=C(CSc1nn(-c2ccc(Cl)cc2)c(=S)s1)NCC1CCCO1 (centres undefined),i,i,i,-10,i,-0.12,/,/,/
Cc1nc(Cl)c(C#N)cc1-c1ccccc1,i,i,i,-4,i,-0.06,/,/,/
CCN(CC(=O)Nc1cc(Cl)ccc1C)C(=O)Cc1sc(C)nc1-c1ccc(F)cc1,-9.8*,i,-9.7*,-15,i,-1.3,i,i,30%*
CSc1cccc(NC(=S)Nc2ccc(F)cc2)c1,i,i,i,-8,i,-2.3,/,/,/
CCOC(=O)c1c(NC(=O)C(=O)N/N=C/c2ccc(O)c(OC)c2)sc2c1CCCCC2,-8.5*,i,i,-15,i,-0.68,56%*,i,30%*
NNc1nc(-c2ccccc2)c2ccccc2n1,i,i,i,-22,i,-0.96,/,/,/
C=CCn1c(SCC2CCCCO2)nc2sc(CC)cc2c1=O (centres undefined),i,i,i,-10,i,0.28,i,i,34%*
Cc1nc(C#N)c(NCc2ccc3c(c2)OCO3)o1,i,i,i,-8,i,1.8,/,/,/
O=C(OCC(=O)c1ccc[nH]1)c1cncc(Br)c1,/,/,i,/,/,/,/,/,/
COc1ccccc1N1CCN(Cc2cc3c(cc2Br)OCCO3)CC1,i,i,i,-8,i,-1.1,i,i,i
Cc1cc(C(=O)NNC(=O)Cc2ccc(Cl)c(Cl)c2)c(C)o1,/,/,i,/,/,/,/,/,/
O=C(Nc1cccc(S(=O)(=O)N2CCOCC2)c1)C1CCN(S(=O)(=O)c2ccccc2)CC1,/,/,i,/,/,/,/,/,/
COC(=O)Cc1ccc(N(Cc2ccccc2F)S(=O)(=O)c2ccc(Cl)cc2)cc1,-12*,i,i,-17,i,0.71,60%*,i,40%*
Cc1cc(=O)c2cc(Br)ccc2n1CC(=O)NCc1ccccc1,-9.7*,i,i,-7,i,-1.6,i,i,33%*
O=C(Nc1cn(-c2ccccc2)nc1-c1ccc(Cl)cc1)c1ccccc1,-9.2*,i,i,-14,i,-0.16,50%*,i,42%*
SMILES,KCNK9 block,KCNQ1 block,KCNK3 block,hERG rescue,KCNQ1 act,Kir21 block,KCNK9 block conf,Kir2-1 spec,KCNK9 uninduced
Cc1cc(C(=O)CCC(=O)NC(C)c2ccc(S(N)(=O)=O)cc2)c(C)s1 (centres undefined),i,i,i,-2,i,-1.1,/,/,/
CCN(CC)C(=O)CSc1nc(C)cc(C)c1C#N,i,i,i,-17,i,-0.09,/,/,/
Cc1ccc(C2=Nc3ccccc3SC(c3cccc([N+](=O)[O-])c3)C2)cc1 (centres undefined),-13*,i,-13*,-5,i,1.5,71%*,i,40%*
O=C1[C@@H]2[C@@H]3C[C@@H]([C@H]4ON=C(c5ccc(Cl)cc5Cl)[C@@H]34)[C@@H]2C(=O)N1C1CCCCC1,i,i,i,-8,i,-1.5,i,i,i
CCOP(=O)(OCC)C(NC(=O)Nc1ccc(C)cc1)C(N)=O (centres undefined),i,i,i,-5,i,0.06,/,/,/
CC1(C)CC(=O)C2=C(C1)NC1=C(C(=O)c3ccccc31)C2c1ccc(O)cc1 (centres undefined),i,i,i,-3,i,-0.01,/,/,/
CN(Cc1ccccc1)C1CCCN(C(=O)c2ccc(Cl)s2)C1 (centres undefined),i,i,i,-8,i,-0.14,i,i,i
COc1ccccc1Nc1nc(-c2sc(NC(=O)c3cccc(Cl)c3)nc2C)cs1,i,i,/,-8,i,-2.9,/,/,/
CCN1C(=O)[C@H]2[C@@H](c3ccc(Cl)cc3)N3C(=O)CN(CCOC)C(=O)[C@@]3(C)[C@H]2C1=O,i,i,i,-5,i,0.4,/,/,/
O=C(CN1CCc2ccccc21)NCc1ccccc1Cl,i,i,i,-7,i,0.67,i,i,i
CCn1c(CCCOc2ccc(Cl)cc2Cl)nnc1SCC(=O)Nc1cc(F)ccc1C,-9.7*,i,i,-6,i,0.03,58%*,i,30%*
CCCC(=O)Nc1cc(C(=O)O)ccc1S(=O)(=O)c1ccc(Cl)cc1,i,i,i,-4,i,0.06,/,/,/

# Assay outcomes (PubChem BioAssay)
